Data: ChEMBL document CHEMBL1177665, “Discovery of potent and orally active tricyclic-based FBPase inhibitors” (Bioorg Med Chem, 2010)
The source made the active and inactive calls. The rule behind the calls is not given here.

How the values were obtained:
[1] = target: T1, Fructose-1,6-bisphosphatase 1 (Homo sapiens, UniProt P09467); test: Inhibition of human FBase
T1 sequence (P09467 whole entry): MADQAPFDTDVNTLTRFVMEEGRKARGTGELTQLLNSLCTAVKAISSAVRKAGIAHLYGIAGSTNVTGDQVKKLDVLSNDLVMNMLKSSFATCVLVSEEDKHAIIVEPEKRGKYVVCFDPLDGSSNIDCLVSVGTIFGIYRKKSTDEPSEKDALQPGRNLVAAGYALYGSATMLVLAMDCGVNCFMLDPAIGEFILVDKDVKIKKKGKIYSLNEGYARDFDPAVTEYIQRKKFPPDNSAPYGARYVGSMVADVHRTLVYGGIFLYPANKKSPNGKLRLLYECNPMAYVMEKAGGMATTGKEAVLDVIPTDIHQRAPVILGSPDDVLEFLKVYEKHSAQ

[2] = Inhibition of monkey FBase; design: species or system Macaca mulatta
[3] = Antidiabetic activity in monkey hepatocytes assessed as inhibition of glucose production after 4 hrs; assay type: functional, cell-based; settings: Macaca mulatta, Hepatocyte
How it was run: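 Monkey hepatocytes in phosphate buffered saline with 25 mM sodium bicarbonate, 25 mM HEPES, 1% BSA; compound preincubation only 2 min, then washed out and cells incubated 4 h with 10 mM lactate plus 1 mM pyruvate. Medium glucose measured by Glucose CII-test; IC50 reported as mean SD (n = 7).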

Cynomolgus monkey = test: Antidiabetic activity in cynomolgus monkey assessed as decrease in blood glucose level at 20 mg/kg, po after 4 hrs; assay type: functional, organism-based; design: dose 20 mg/kg; settings: Macaca fascicularis
How it was run: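 Overnight-fasted cynomolgus monkeys (n = 7, 5–8 years old) dosed orally at 20 mg/kg in vehicle (50% PEG 400, 0.5% MC, 0.5% Tween 80) or vehicle alone; crossover in same animals with at least 2-week washout. Blood drawn predose and 1–12 h post-dose; plasma glucose read on i-STAT 300F analyser; mean S.E.M., paired t-test versus vehicle.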

SMILES | IC50 [1] | IC50 [2] | IC50 [3] | Activity (Cynomolgus monkey)
CCOC(=O)[C@H](C)NP(=O)(COc1ccc(C)c2c1-c1ncsc1C2)N[C@@H](C)C(=O)OCC | 8 nM | 24 nM | 7400 nM | 
CCOC(=O)[C@H](C)NP(=O)(COc1ccc(C(=O)NC)c2c1-c1ncsc1C2)N[C@@H](C)C(=O)OCC | 2 nM | 19 nM | > 100000 nM | 
CCOC(=O)[C@H](C)NP(=O)(COc1ccc(C(N)=O)c2c1-c1ncsc1C2)N[C@@H](C)C(=O)OCC | 1 nM | 22 nM | 94000 nM | 
CCOC(=O)CNP(=O)(COc1cc(C)c(C)c2c1-c1ncsc1C2)NCC(=O)OCC | 10 nM | 34 nM | 9400 nM | 
CCOC(=O)[C@H](C)NP(=O)(COc1cc(C)c(C)c2c1-c1ncsc1C2)N[C@@H](C)C(=O)OCC | 10 nM | 34 nM | 6800 nM | Active
CCOC(=O)[C@H](C)NP(=O)(COc1ccc(CC)c2c1-c1ncsc1C2)N[C@@H](C)C(=O)OCC | 11 nM | 23 nM | 23000 nM | 
Cc1cc(OCP(=O)(N[C@@H](C)C(=O)OC(C)C)N[C@@H](C)C(=O)OC(C)C)c2c(c1C)Cc1scnc1-2 | 10 nM | 34 nM | 9000 nM | 
CCOC(=O)[C@H](C)NP(=O)(N[C@@H](C)C(=O)OCC)c1ccc(-c2nc(N)sc2CC(C)C)o1 | 10 nM | 30 nM | 10000 nM | 
CCOC(=O)[C@H](C)NP(=O)(COc1ccc(C(=O)NCC(C)(C)C)c2c1-c1ncsc1C2)N[C@@H](C)C(=O)OCC | 11 nM | 31 nM | > 100000 nM | 
